Bioassay records deposited in PubChem BioAssay by several laboratories.
In the library only some 2.4% were active in any assay of this set; here they are far more common.
PREPL inhibitor: PREPL enzyme inhibitors, primary screen, biochemical, fluorescence polarization. inhibition, % at 5.96 µM. recombinant PREPL, fluorescence polarization activity-based probe. 0.68% of 320,000 active. Prolyl endopeptidase-like (Homo sapiens), Q4J6C6; in the data active = inhibition above about 43%;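 note: 0% = enzyme with DMSO and 100% = wells lacking enzyme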
Rpn11 block: Rpn11 (PSMD14) deubiquitinase inhibitors, primary screen, biochemical, fluorescence polarization, uHTS; 0.59% of 360,000 active; human 26S proteasome, Ub4-pepOG fluorescence polarization; 20S core pre-blocked with epoxomicin; inhibition, % at 20 µM; AID 588493, 2011; 26S proteasome non-ATPase regulatory subunit 14 (Homo sapiens), O00487;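 active = inhibition at 20 µM, scaled to each plate's controls, above about 33%, limit read from the data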
Target sequence (O00487 whole entry, looked up): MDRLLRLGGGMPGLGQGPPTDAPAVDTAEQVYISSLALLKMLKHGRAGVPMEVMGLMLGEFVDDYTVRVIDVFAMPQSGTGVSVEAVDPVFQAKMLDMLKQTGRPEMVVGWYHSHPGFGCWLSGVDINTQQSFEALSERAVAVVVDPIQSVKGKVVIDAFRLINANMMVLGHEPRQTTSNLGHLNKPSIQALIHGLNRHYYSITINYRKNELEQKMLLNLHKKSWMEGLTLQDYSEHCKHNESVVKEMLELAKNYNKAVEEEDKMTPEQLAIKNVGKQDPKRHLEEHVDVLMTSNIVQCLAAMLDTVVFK
HNF4A DNA FP: change in binding of human HNF4A to DNA, primary screen, biochemical, fluorescence polarization, FITC-DNA. Hepatocyte nuclear factor 4-alpha (Homo sapiens), P41235. 1 h. activity change, % at 10 µM. 0.3% of 360,000 active; in the data active = activity change above about 30%, passing the limit was not always enough
CSN inh: inhibitors of CSN-mediated cullin deneddylation, primary screen, biochemical, fluorescence polarization, uHTS; AID 651999, 2013; Purified CSN, SCF-Nedd8-OG deneddylation; inhibition, % at 12.5 µM; COP9 signalosome complex subunit 5 (Homo sapiens), Q92905; 0.38% of 360,000 active;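 active = pattern-corrected inhibition above about 35%, with an unprinted fluorescence ratio check between 0.5 and 1.5, limit read from the data, passing the limit was not always enough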;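 note: 0% = enzyme with substrate and 100% = substrate without enzyme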
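Assay system: purified human Csn5 enzyme expressed in HEK293T cells; measure: % inhibition; also added: SCFSkp2-Nedd8OG substrate at 10 nM final; technique: fluorescence polarization; times: reaction 90 min, room temperature; medium: Tris buffer pH 7.5, NaCl, DTT, Tween-20, trehalose, ovalbumin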
Neddylation inh: inhibitors of cullin neddylation, primary screen, biochemical, TR-FRET, uHTS, NAE and Ubc12. inhibition, % at 25 µM. 0.58% of 360,000 active; in the data active = inhibition above about 36%
Tb MetRS inh: T. brucei MetRS inhibitors, primary screen, biochemical, luminescence | methionyl-tRNA synthetase (Trypanosoma brucei brucei) | purified T. brucei MetRS, ATP depletion, Kinase-Glo luminescence | inhibition, % at 11.9 µM | 0.4% of 360,000 active;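 active = inhibition above a per-plate cutoff of the control wells' mean inhibition plus 3 SD, cut at about 5.5% in these data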;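 note: 0% = DMSO wells median and 100% = median of wells with control inhibitor compound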
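Measured by: Kinase-Glo luciferase luminescence reporting remaining unconsumed ATP. Material: purified T. brucei MetRS enzyme. Doses: 11.9 µM compound single dose, 0.9% DMSO. Medium: HEPES buffer containing pyrophosphatase, BSA, spermine, DTT. Times: 15 min preincubation, 2 h reaction, all 25 °C. Reagent: methionine, ATP and bulk E. coli tRNA.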
An asterisk follows results filed as active; x = not tested or not shown.

SMILES	PREPL inhibitor	Rpn11 block	HNF4A DNA FP	CSN inh	Neddylation inh	Tb MetRS inh
COCCCNC(=S)N/N=C/c1cccc(OC)c1O	1.0	-12.6	0.6	3.1	37.9*	-0.2
O=C(/C=C/[C@H]1O[C@@H](n2ccc(=O)[nH]c2=O)[C@H](O)[C@@H]1O)NCc1ccco1	x	4.6	0.8	4.8	-5.2	-0.6
C=CCOc1ccc2c(CC)cc(=O)oc2c1C	-4.5	2.6	-0.2	-1.2	41.8*	-0.8
CCOC(=O)Cc1csc(NC(=O)c2ccc(Br)s2)n1	12.7	x	x	x	x	x
CCCCOc1ncnc2c1[nH]c1ccccc12	6.1	-0.5	0.9	1.5	16.9	-0.1
CCc1c(C)[nH]n(-c2nc(-c3ccccc3)cs2)c1=O	-0.5	2.8	-1.3	-9.1	1.3	-0.9
O=C(N/N=C/c1ccc[nH]1)c1ccc(COc2cccc3cccnc23)cc1	14.3	-1.8	-4.4	0.7	49.5*	-0.7
CC(C)C[C@@H](CNCC(=O)[C@H](Cc1c[nH]c2ccccc12)NC(=O)c1[nH]cnc1C(=O)N[C@H](CN)CC(C)C)NC(=O)c1nc[nH]c1C(=O)N[C@@H](CC(=O)O)C(=O)O	x	20.5	0.2	0.1	14.8	6.8*
CCOc1ccc(-c2ccc3nnc(SCC(=O)NCC4CCCO4)n3n2)cc1 (centres undefined)	-1.9	0.3	0.0	2.2	53.7*	0.6
CCCCC[C@@H](C)N1C[C@H](COCc2ccccc2)Oc2cc(N3CCC[C@@H]3CO)ccc2S1(=O)=O	x	x	-4.3	-2.6	12.5	-0.1
COC(=O)c1cc(OC)c(OC)cc1NCC(=O)Nc1ccc(C)cc1	-5.1	5.9	-3.1	-1.4	46.6*	0.1
O=C(CSc1ncccn1)N1CCCCCC1	-0.3	-5.7	-0.1	-1.8	-23.8	-0.1
COCOc1cccc(CN2CCC2(C)C(=O)Nc2ccc3c(c2)OCO3)c1 (centres undefined)	x	-1.4	1.3	-6.1	7.8	-0.2
CCOc1ccc(-c2cc(C(=O)N/N=C/c3cccnc3)c3ccccc3n2)cc1	-6.1	5.9	1.9	0.3	53.0*	-0.2
CCc1c(C)c(C#N)c2nc3ccccc3n2c1NCCN(C)C	23.4	5.4	2.5	9.8	37.7	0.7
Cc1ccc(N2CCN(C(=O)C(=O)c3ccc(F)c(F)c3)CC2)cc1	x	x	2.1	-5.0	6.5	-0.9
N#Cc1c(-c2ccc(F)cc2)cc(-c2cccnc2)nc1N	2.4	11.7	4.2	3.2	28.6	-0.3
COc1cc([N+](=O)[O-])ccc1-c1ccc(/C=N/NC(N)=O)o1	10.7	x	86.7*	43.4*	-36.0	-1.0
NC(=S)Nc1cccc2cc3ccccc3cc12	32.4	-47.9	-25.8	-8.7	47.0*	-0.8
COc1ccc2nc(-c3ccccn3)[nH]c2c1	17.6	-1.5	-0.7	-6.2	43.3*	-1.4
CN1C(=O)c2ccccc2C(C(=O)O)C1c1cccc(F)c1 (centres undefined)	-2.7	-5.7	2.1	0.7	1.8	0.9
Cc1ccc(S(=O)(=O)NNC(=O)c2cc3cc4ccccc4nc3s2)cc1	-37.7	3.2	1.2	2.3	-20.7	8.3*
COc1ccc2nc(CC(C)(C)CC(=O)O)c[n+]([O-])c2c1	8.1	0.1	0.3	-4.2	51.5*	-0.5
CCSc1nc2cc(OC)c(OC)cc2c(=O)n1CCc1ccccc1	13.4	-2.0	1.9	-0.2	-2.1	-0.9
CC1(C)OC(c2ccccc2)=C/C(=C/C=C2C(=O)c3ccccc3C2=O)O1	-11.0	25.4	84.1*	28.8	-12.8	1.1
COc1ccccc1NS(=O)(=O)c1cc([N+](=O)[O-])ccc1N/N=C/c1c(C)[nH]c2ccccc12	1.5	x	57.3*	25.6	-20.2	-0.7
Cc1nc(N2CCN(Cc3ccccc3)CC2)nc2c1CCC2	9.2	-4.6	0.2	1.0	5.9	-0.9
